Measurements gathered from unrelated publications.
Protocols differ between the studies behind these lines.
TYRO3: Tyrosine-protein kinase receptor TYRO3 (TYRO3, Homo sapiens, UniProt Q06418)
Aldo-keto reductase family 1 member B1: Aldo-keto reductase family 1 member B1 (Bos taurus, UniProt P16116)
FLT3: Receptor-type tyrosine-protein kinase FLT3 (FLT3, Homo sapiens, UniProt P36888)
CSNK1D: Casein kinase I isoform delta (CSNK1D, Homo sapiens, UniProt P48730)
DHFR: Dihydrofolate reductase (DHFR, Homo sapiens, UniProt P00374)
FAAH: Fatty-acid amide hydrolase 1 (FAAH, Homo sapiens, UniProt O00519)
F2: Prothrombin (F2, Bos taurus, UniProt P00735)
AURKA: Aurora kinase A (AURKA, Homo sapiens, UniProt O14965)
ROCK1: Rho-associated protein kinase 1 (ROCK1, Homo sapiens, UniProt Q13464)
PTGS1: Prostaglandin G/H synthase 1 (PTGS1, Homo sapiens, UniProt P23219)
HTR2C: 5-hydroxytryptamine receptor 2C (HTR2C, Homo sapiens, UniProt P28335)

SMILES	target	effect on	mode	method	setting	IC50
CCCC[C@@H](C(=O)N[C@@H](CC(=O)O)C(=O)N(C)[C@@H](Cc1ccccc1)C(N)=O)N(C)C(=O)[C@H](Cc1c[nH]c2ccccc12)NC(=O)CNC(=O)[C@H](Cc1ccc(O)cc1)NC(=O)[C@H](C)NC(=O)[C@@H](CCC(=O)O)NC(=O)CN1CCN(CC(=O)O)CCN(CC(=O)O)CCN(CC(=O)O)CC1	Gastrin/cholecystokinin type B receptor (CCKBR, Homo sapiens, UniProt P32239)	ligand displacement	–	radioligand	–	0.00498 µM
Cc1ccc(C(=O)Nc2ccc(Oc3cc4cnn(C)c4cc3-c3cn[nH]c3)c(F)c2)c(=O)n1-c1ccc(F)cc1	TYRO3	cell growth or viability	–	ATP luminescence	–	0.028 µM
CC(C)C[C@H](CC(=O)NO)C(=O)N[C@@H](Cc1ccccc1)C(=O)NCCN1CCOCC1	Stromelysin-1 (MMP3, Homo sapiens, UniProt P08254)	enzyme activity	inhibitor	fluorescence	–	0.225 µM
C/C(=N/N=c1/scc(-c2ccc(Br)cc2)n1-c1ccccc1)c1ccc2c(c1)OCCO2	Aldo-keto reductase family 1 member B1	enzyme activity	inhibitor	absorbance	–	5.96 µM
CC(C)Nc1ccnc(Nc2cccc(-c3ccncc3)c2)n1	FLT3	enzyme activity	inhibitor	–	–	0.284 µM
O=C1NCCc2sc(-c3ccncc3)cc21	CSNK1D	enzyme activity	inhibitor	–	–	1.4 µM
Clc1ccc(Cn2c(-c3ccc(Cl)cc3)nc3ccccc32)cc1	DHFR	enzyme activity	inhibitor	–	–	10.6 µM
O=C(Oc1nsnc1N1CCC(c2ccccc2)CC1)N1CCCCC1	FAAH	enzyme activity	inhibitor	–	cell membranes	1.48 µM
CC1=C(/C=C/C(C)=C/C=C/C(C)=C/C=O)C(C)(C)CCC1	F2	enzyme activity	inhibitor	fluorescence	–	74 µg/mL
CC(C)Nc1ccnc(Nc2ccccc2-c2ccccc2)n1	FLT3	enzyme activity	inhibitor	–	–	> 24 µM
C/C(=N/N=c1/scc(-c2ccc(Br)cc2)n1Cc1ccccc1)c1ccc2c(c1)OCCO2	Aldo-keto reductase family 1 member B1	enzyme activity	inhibitor	absorbance	–	1.39 µM
CN1CCN(c2ccc(Nc3ncc4cc(C#N)c(=O)n(C5CCCC5)c4n3)cc2)CC1	CSNK1D	enzyme activity	inhibitor	–	–	1.77 µM
COc1cccc(-c2cccc(Nc3nccc(NC4CCCCC4)n3)c2)c1	FLT3	enzyme activity	inhibitor	–	–	24.5 µM
O=[N+]([O-])c1ccc(-c2cs/c(=N/N=C\c3c[nH]c4ccccc34)n2Cc2ccccc2)cc1	Aldo-keto reductase family 1 member B1	enzyme activity	inhibitor	absorbance	–	1.52 µM
CC1=C(/C=C/C(C)=C/C=C/C(C)=C/CO)C(C)(C)CCC1	F2	enzyme activity	inhibitor	fluorescence	–	531 µM
N#Cc1ccc(Cn2ccc3c4c(N)nc(N)nc4ccc32)cc1	DHFR	enzyme activity	inhibitor	–	–	0.0068 µM
COC(=O)c1cccc(Nc2nccc(NC3CCCCC3)n2)c1	FLT3	enzyme activity	inhibitor	–	–	0.978 µM
CC(=N/N=c1\scc(-c2ccc(Br)cc2)n1-c1ccccc1)C12CC3CC(CC(C3)C1)C2	Aldo-keto reductase family 1 member B1	enzyme activity	inhibitor	absorbance	–	4.4 µM
CC[C@@H](C)Nc1ccnc(Nc2cccc(-c3cccnc3)c2)n1	FLT3	enzyme activity	inhibitor	–	–	< 0.006 µM
CCCOc1ccc(Nc2cc(C)nc3ccc(Cl)cc23)cc1	Cell division protein FtsZ (Mycobacterium tuberculosis, UniProt P9WN95)	tubulin polymerisation	inhibitor	–	–	22.7 µM
c1cc(Nc2nccc(NC3CCCCC3)n2)cc(-c2cnccn2)c1	FLT3	enzyme activity	inhibitor	–	–	0.02 µM
CC/C=C\C/C=C\C/C=C\C/C=C\C/C=C\CCCC(=O)O	DNA topoisomerase 2-alpha (TOP2A, Homo sapiens, UniProt P11388)	enzyme activity	inhibitor	–	–	10 µM
NNC(c1nnnn1CC(c1ccccc1)c1ccccc1)C1CCCCC1 (stereo not drawn)	Endothiapepsin (EAPA, Cryphonectria parasitica, UniProt P11838)	enzyme activity	inhibitor	fluorescence	–	96.8 µM

SMILES	target	effect on	mode	method	setting	IC50
CC(=N/N=c1\scc(-c2ccc(Br)cc2)n1-c1cccc2ccccc12)C12CC3CC(CC(C3)C1)C2	Aldo-keto reductase family 1 member B1	enzyme activity	inhibitor	absorbance	–	12.9 µM
COc1ccc2c(Oc3ccc4c(C(=O)Nc5ccccc5N)cccc4c3)ccnc2c1	AURKA	enzyme activity	inhibitor	–	–	> 0.5 µM
CC(C)(C)n1nc(-c2ccc3nc(OC4CC4)ccc3c2)c(C(N)=O)c1N	ROCK1	cell-free assay	–	–	–	> 10 µM
CCCCNc1ccnc(Nc2cccc(-c3cccnc3)c2)n1	FLT3	enzyme activity	inhibitor	–	–	0.123 µM
Nc1nc(Nc2ccc3c(c2)CC[C@@H](N2CCCC2)CC3)nn1-c1cc2c(nn1)-c1ccccc1CCC2	TYRO3	enzyme activity	inhibitor	–	–	0.927 µM
CC(C)(C(=O)O)C1=C/C(=C\c2ccc(-c3ccccc3)cc2)c2ccc(F)cc21	PTGS1	enzyme activity in cells	inhibitor	–	–	1.3 µM
CN(C)c1ccc(Nc2nc(-c3ccncc3)nc3c2CC(N)CC3)cc1 (stereo not drawn)	PTGS1	enzyme activity	inhibitor	–	–	~4.5 µM
Cc1ccc2nc(-c3ccc([N+](=O)[O-])cc3)n(Cc3ccc(Cl)cc3)c2c1	DHFR	enzyme activity	inhibitor	–	–	8.01 µM
CCN(CC)CCCC[C@H](NC(=O)[C@H](CC(C)C)NC(=O)[C@H](C)NC(=O)[C@H](Cc1ccccc1)NC(=O)c1ccc(C(C)(C)C)cc1)C(=O)N[C@@H](CO)C(=O)OC	Chromodomain Y-like protein 2 (CDYL2, Homo sapiens, UniProt Q8N8U2)	ligand displacement	–	TR-FRET	–	0.085 µM
CC1Cc2ccccc2N1C(=O)NCCCCN(C)[C@@H]1Cc2cccc3[nH]c(=O)n(c23)C1 (mixture of isomers)	HTR2C	ligand displacement	–	radioligand	–	> 10 µM
O=C(Oc1nsnc1N1CCCCC1)N1CCc2ccccc2C1	FAAH	enzyme activity	inhibitor	–	cell membranes	0.562 µM
Cc1nccc2c1c(=O)n(C)c1cc(OC[C@@H](N)CC(C)C)c(C#N)cc21	BMP-2-inducible protein kinase (BMP2K, Homo sapiens, UniProt Q9NSY1)	enzyme activity	inhibitor	–	–	0.045 µM
CC(C)(C)n1nc(-c2cnc3cc(OC4CC4)ccc3c2)c(C(N)=O)c1N	ROCK1	cell-free assay	–	–	–	> 10 µM
N[C@H](Cc1c[nH]c2ccccc12)C(=O)O	DHFR	enzyme activity	inhibitor	–	–	2000 µM
CN(C)CC#Cc1ccc2[nH]c3c(c2c1)-c1nc(N)ncc1CCC3	Serine/threonine-protein kinase ULK3 (ULK3, Homo sapiens, UniProt Q6PHR2)	enzyme activity	inhibitor	radiometric	–	> 10 µM
Cc1ccc2nc(-c3ccc(Cl)cc3)n(Cc3ccccc3)c2c1	DHFR	enzyme activity	inhibitor	–	–	2.35 µM
CC(=N/N=c1\scc(-c2ccc(Br)cc2)n1-c1c(C)cccc1C)C12CC3CC(CC(C3)C1)C2	Aldo-keto reductase family 1 member B1	enzyme activity	inhibitor	absorbance	–	4.21 µM
O=C(Nc1ccc(Br)cc1)N1CCC(n2c(=O)[nH]c3c(Br)cccc32)CC1	Formamidopyrimidine-DNA glycosylase (Escherichia coli, UniProt P05523)	enzyme activity	inhibitor	–	–	> 100 µM
c1cc(Nc2nccc(NC3CCCCC3)n2)cc(-n2ccnc2)c1	FLT3	enzyme activity	inhibitor	–	–	0.016 µM
Cc1cnc(-c2ccc(-c3ccc(NC(=O)Nc4c(F)cc(F)cc4F)cc3F)c3c2C(=O)NC3)[nH]1	AURKA	enzyme activity	inhibitor	–	–	0.00038 µM
O=C(Oc1nsnc1N1CCN(c2ccccc2)CC1)N1CCCCC1	FAAH	enzyme activity	inhibitor	–	cell membranes	0.209 µM
CN(CCCCNC(=O)c1cc2ccccc2[nH]1)[C@@H]1Cc2cccc3[nH]c(=O)n(c23)C1	HTR2C	ligand displacement	–	radioligand	–	3.08 µM
